# Test results reported in ChEMBL document CHEMBL4004826, “Discovery of 1-(3-(benzyloxy)pyridin-2-yl)-3-(2-(piperazin-1-yl)ethyl)urea: A new modulator for amyloid beta-induced mitochondrial dysfunction” (Eur J Med Chem, 2017).
# Test system: N2a
# Assay: Cytotoxicity against mouse Neuro2a cells assessed as cell viability after 72 hrs by MTT assay
# Assay type: ADME, cell-based
# Settings: not given
row,Structure (SMILES),IC50
1,O=C(NCCN1CCNCC1)Nc1ncccc1OCc1ccccc1,> 10 µM
2,CC(C)(C)NC(=O)Nc1ncccc1OCc1ccccc1,> 10 µM
3,CCNC(=O)Nc1ncccc1OCc1cccc(F)c1,> 10 µM
4,CC(C)(C)NC(=O)Nc1ncccc1OCc1cccc(F)c1,> 10 µM
5,CC(C)(C)CC(C)(C)NC(=O)Nc1ncccc1OCc1cccc(F)c1,> 10 µM
6,O=C(Nc1ncccc1OCc1ccc(F)cc1)NC1CCCCCC1,> 10 µM
7,CC(C)(C)NC(=O)Nc1ncccc1OCc1ccc(Cl)cc1,> 10 µM
8,O=C(Nc1ncccc1OCc1ccc(Cl)cc1)NC1CCCCCC1,> 10 µM

# Target: Peptidyl-prolyl cis-trans isomerase F, mitochondrial (Mus musculus) (UniProt Q99KR7)
# Assay: Inhibition of Cyclophilin D in mouse HT22 cells assessed as reduction in amyloid beta (1 to 42) induced reactive oxygen species production at 5 uM after 6 hrs by CMH2DCFDA dye based fluorescence assay relative to control
# Assay type: cell-based
# Settings: not given
# Method in brief: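 HT-22 cells, 10,000 per well, treated with compound plus Aβ1-42 in Opti-MEM for 6 h. Cells loaded with CM-H2DCFDA (diluted from 1 mM stock) in HBSS for 30 min at 37 °C, then Hoechst added. Total fluorescence intensity per well taken from high-content imaging. Inhibition expressed as percent of the Aβ-induced signal increase.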
# Peptidyl-prolyl cis-trans isomerase F, mitochondrial (Mus musculus), sequence (Q99KR7 whole entry): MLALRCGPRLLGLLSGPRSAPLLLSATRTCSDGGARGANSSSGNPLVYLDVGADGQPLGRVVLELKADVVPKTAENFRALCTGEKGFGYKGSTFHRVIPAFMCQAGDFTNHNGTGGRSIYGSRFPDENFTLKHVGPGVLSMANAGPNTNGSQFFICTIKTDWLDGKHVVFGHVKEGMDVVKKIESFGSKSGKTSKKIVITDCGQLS
row,Structure (SMILES),inhibition
1,O=C(NCCN1CCNCC1)Nc1ncccc1OCc1ccccc1,97%
2,CC(C)(C)NC(=O)Nc1ncccc1OCc1ccccc1,95%
3,NC(=O)CN1CCCC1=O,129%

# Target: Voltage-gated inwardly rectifying potassium channel KCNH2 (Homo sapiens, UniProt Q12809)
# Assay: Displacement of [3H]-Astemizole from human ERG expressed in HEK293 cell membranes measured after 1 hr by microbeta counting method
# Settings: not given
# Method in brief: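 Radioligand binding to membranes (2.5 µg) from HEK-293 cells expressing hERG. Buffer was 50 mM Hepes pH 7.4 with 60 mM KCl, 0.1% BSA and 4 nM [3H]astemizole, incubated 1 h at RT. Samples filtered through PEI-soaked filtermat. Non-specific binding defined with 0.1 µM astemizole. Used 5–6 test concentrations in duplicate, with isotherms from two assays.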
# Voltage-gated inwardly rectifying potassium channel KCNH2, sequence (Q12809 whole entry): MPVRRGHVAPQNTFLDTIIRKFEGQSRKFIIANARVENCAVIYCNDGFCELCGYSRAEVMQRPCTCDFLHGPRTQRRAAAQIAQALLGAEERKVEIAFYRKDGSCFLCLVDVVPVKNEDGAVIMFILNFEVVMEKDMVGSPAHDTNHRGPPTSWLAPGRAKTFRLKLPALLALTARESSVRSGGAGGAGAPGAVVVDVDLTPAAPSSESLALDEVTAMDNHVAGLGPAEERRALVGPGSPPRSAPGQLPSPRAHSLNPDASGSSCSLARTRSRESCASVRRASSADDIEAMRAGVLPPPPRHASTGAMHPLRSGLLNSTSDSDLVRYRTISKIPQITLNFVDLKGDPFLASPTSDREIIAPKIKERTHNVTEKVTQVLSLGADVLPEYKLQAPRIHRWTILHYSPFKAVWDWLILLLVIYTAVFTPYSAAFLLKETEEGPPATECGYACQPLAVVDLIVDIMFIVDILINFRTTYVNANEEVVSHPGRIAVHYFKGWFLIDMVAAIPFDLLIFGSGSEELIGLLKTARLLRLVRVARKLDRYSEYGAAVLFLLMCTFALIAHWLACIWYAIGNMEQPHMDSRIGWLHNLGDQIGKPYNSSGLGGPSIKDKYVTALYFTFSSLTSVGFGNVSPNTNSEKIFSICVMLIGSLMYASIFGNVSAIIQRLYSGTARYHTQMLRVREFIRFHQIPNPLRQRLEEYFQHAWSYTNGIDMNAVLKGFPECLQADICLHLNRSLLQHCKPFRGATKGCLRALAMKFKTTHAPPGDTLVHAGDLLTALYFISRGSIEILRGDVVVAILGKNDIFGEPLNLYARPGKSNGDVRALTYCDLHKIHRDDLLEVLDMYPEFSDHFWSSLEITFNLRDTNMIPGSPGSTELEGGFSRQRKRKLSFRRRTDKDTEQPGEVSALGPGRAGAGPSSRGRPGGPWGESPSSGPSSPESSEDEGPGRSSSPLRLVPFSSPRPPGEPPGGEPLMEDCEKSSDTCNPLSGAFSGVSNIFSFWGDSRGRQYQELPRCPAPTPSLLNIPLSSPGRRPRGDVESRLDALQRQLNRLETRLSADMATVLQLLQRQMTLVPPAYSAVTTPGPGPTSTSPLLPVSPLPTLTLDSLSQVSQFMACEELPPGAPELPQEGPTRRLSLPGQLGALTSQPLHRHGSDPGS
row,Structure (SMILES),IC50
1,O=C(NCCN1CCNCC1)Nc1ncccc1OCc1ccccc1,> 28.7 µM

# Target: Peptidyl-prolyl cis-trans isomerase F, mitochondrial (Mus musculus) (UniProt Q99KR7)
# Assay: Inhibition of cyclophilin D in mouse HT22 cells assessed as reduction in amyloid beta (1 to 42) induced mitochondrial permeability transition pore opening by measuring increase in green to red fluorescence ratio at 5 uM pretreated for 10 mins followed by amyloid beta (1 to 42) stimulation measured at 1 hr interval for 3 hrs by JC-1 dye based fluorescence assay relative to control
# Assay type: cell-based
# Parameters: scale not given: the % may be the effect or the level left
# Settings: not given
# Method in brief: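 HT-22 cells, 30,000 per well, loaded with JC-1 at 7.5 µM final in phenol red-free Opti-MEM for 1 h 15 min at 37 °C, then PBS-washed. Compound at 5 µM for 10 min at 37 °C, then Aβ1-42 (5 µM solution) added. Red (ex/em 530/580 nm) and green (485/530 nm) fluorescence read hourly for 3 h. Green/red ratio normalized to the Aβ-alone control as 100%.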
row,Structure (SMILES),Activity
1,CC(C)(C)NC(=O)Nc1ncccc1OCc1cccc(Cl)c1,176%
2,O=C(NCCN1CCNCC1)Nc1ncccc1OCc1ccccc1,16%
3,CC(C)(C)NC(=O)Nc1ncccc1OCc1ccc(F)cc1,49%
4,CC(C)(C)NC(=O)Nc1ncccc1OCc1ccccc1,23%
5,CCNC(=O)Nc1ncccc1OCc1cccc(F)c1,14%
6,CCNC(=O)Nc1ncccc1OCc1ccc(F)cc1,127%
7,O=C(NCCCl)Nc1ncccc1OCc1ccccc1,169%
8,CC(C)(C)NC(=O)Nc1ncccc1OCc1cccc(F)c1,44%
9,CC(C)(C)CC(C)(C)NC(=O)Nc1ncccc1OCc1cccc(Cl)c1,50%
10,O=C(Nc1ncccc1OCc1cccc(Cl)c1)NC1CCCCCC1,46%
11,CC(C)(C)CC(C)(C)NC(=O)Nc1ncccc1OCc1ccccc1Cl,21%
12,O=C(NCCCl)Nc1ncccc1OCc1ccccc1Cl,41%
13,CC(C)(C)CC(C)(C)NC(=O)Nc1ncccc1OCc1cccc(F)c1,31%
14,O=C(Nc1ncccc1OCc1ccccc1Cl)NC1CCCCCC1,41%
15,O=C(Nc1ncccc1OCc1ccc(F)cc1)NC1CCCCCC1,28%
16,O=C(NCCN1CCNCC1)Nc1ncccc1OCc1cccc(Cl)c1,48%
17,CC(C)(C)NC(=O)Nc1ncccc1OCc1ccc(Cl)cc1,35%
18,O=C(NCCCl)Nc1ncccc1OCc1ccc(Cl)cc1,131%
19,O=C(Nc1ncccc1OCc1ccccc1)NC1CCCCCC1,130%
20,CCNC(=O)Nc1ncccc1OCc1ccccc1Cl,49%
21,O=C(Nc1ncccc1OCc1ccc(Cl)cc1)NC1CCCCCC1,19%
22,O=C(NCCCl)Nc1ncccc1OCc1ccc(F)cc1,64%
23,O=C(Nc1ncccc1OCc1cccc(F)c1)NC1CCCCCC1,91%
24,O=C(NCCCl)Nc1ncccc1OCc1cccc(Cl)c1,73%
25,CCNC(=O)Nc1ncccc1OCc1ccc(Cl)cc1,94%

# Target: Peptidyl-prolyl cis-trans isomerase F, mitochondrial (Mus musculus) (UniProt Q99KR7)
# Assay: Inhibition of Cyclophilin D in mouse HT22 cells assessed as reduction in amyloid beta (1 to 42) induced decrease in cell viability at 5 uM after 24 hrs by MTT assay relative to control
# Assay type: cell-based
# Settings: not given
# Method in brief: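 HT-22 cells, 5000 per well, pretreated 10 min with compound, then Aβ1-42 added and incubated 24 h at 37 °C. MTT added for 2 h, then acidified Triton/isopropanol solubilization, and absorbance read at 570 nm. Percent inhibition calculated relative to vehicle control with Aβ.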
row,Structure (SMILES),inhibition
1,O=C(NCCN1CCNCC1)Nc1ncccc1OCc1ccccc1,81%
2,CC(C)(C)NC(=O)Nc1ncccc1OCc1ccccc1,11%
3,NC(=O)CN1CCCC1=O,29%

# Target: Peptidyl-prolyl cis-trans isomerase F, mitochondrial (Mus musculus) (UniProt Q99KR7)
# Assay: Inhibition of Cyclophilin D in mouse HT22 cells assessed as neuroprotective activity against amyloid beta (1 to 42) induced impairment of ATP production by measuring assessed as recovery of ATP production at 5 uM pretreated for 10 mins followed by amyloid beta (1 to 42) stimulation measured after 7 hrs by luciferase based assay relative to control
# Assay type: cell-based
# Parameters: scale not given: the % may be the effect or the level left
# Settings: not given
# Method in brief: (§1)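 HT-22 cells, 10,000 per well, seeded one day before. Cells pretreated 10 min at 37 °C with compound, then Aβ1-42 added, and incubated 7 h. Cells were washed, lysed in 1% Triton X-100/TBST, and equal protein amounts (BCA) assayed for ATP by luciferase. Recovery was calculated against the Aβ-treated vehicle control. ATP viability comes from samples without Aβ.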
row,Structure (SMILES),Activity
1,O=C(NCCN1CCNCC1)Nc1ncccc1OCc1ccccc1,87%
2,CC(C)(C)NC(=O)Nc1ncccc1OCc1ccccc1,72%
3,CCNC(=O)Nc1ncccc1OCc1cccc(F)c1,41%
4,CC(C)(C)NC(=O)Nc1ncccc1OCc1cccc(F)c1,45%
5,NC(=O)CN1CCCC1=O,127%
6,CC(C)(C)CC(C)(C)NC(=O)Nc1ncccc1OCc1cccc(F)c1,-140%
7,O=C(Nc1ncccc1OCc1ccc(F)cc1)NC1CCCCCC1,40%
8,CC(C)(C)NC(=O)Nc1ncccc1OCc1ccc(Cl)cc1,13%
9,O=C(Nc1ncccc1OCc1ccc(Cl)cc1)NC1CCCCCC1,47%

# Test system: N2a
# Assay: Induction of reactive oxygen species production in mouse Neuro2a cells assessed as H2O2 level at 10 uM after 6 hrs by ROS-Glo luminescence assay relative to control
# Assay type: cell-based
# Settings: not given
# Method in brief: (§2)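 Neuro-2a cells, 2000 per well, given compounds from 10-dose 3-fold serial dilutions of 10 mM DMSO stocks. H2O2 substrate added immediately, then 6 h at 37 °C, 5% CO2. ROS-Glo detection reagent added for 20 min at RT, then luminescence read. H2O2 expressed as fold of untreated, with IC50 fitted from the dose series.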
row,Structure (SMILES),fold change (FC)
1,O=C(NCCN1CCNCC1)Nc1ncccc1OCc1ccccc1,0.97
2,CC(C)(C)NC(=O)Nc1ncccc1OCc1ccccc1,0.92
3,CCNC(=O)Nc1ncccc1OCc1cccc(F)c1,1.14
4,CC1=CC(=O)c2ccccc2C1=O [MENADIONE],6.94
5,CC(C)(C)NC(=O)Nc1ncccc1OCc1cccc(F)c1,0.94
6,CC(C)(C)CC(C)(C)NC(=O)Nc1ncccc1OCc1cccc(F)c1,1.02
7,O=C(Nc1ncccc1OCc1ccc(F)cc1)NC1CCCCCC1,0.91
8,CC(C)(C)NC(=O)Nc1ncccc1OCc1ccc(Cl)cc1,0.91
9,O=C(Nc1ncccc1OCc1ccc(Cl)cc1)NC1CCCCCC1,1.15

# Test system: not listed separately
# Assay: Cytotoxicity against mouse Neuro2a cells assessed as cell viability at 10 uM after 72 hrs by MTT assay relative to control
# Assay type: cell-based, N2a
# Settings: read-out: Activity
# Method in brief: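 Neuro-2a cells grown in EMEM with 10% FBS and penicillin/streptomycin. A 10 mM DMSO stock was diluted 3-fold over 10 doses in DMSO, and 2000 cells were added per well. Incubated 72 h at 37 °C, 5% CO2. MTT added for 4 h, then solubilization/stop solution for 1 h. Absorbance read at 590 nm. Viability is from color intensity, with IC50 fitted to a sigmoidal dose-response curve.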
row,Structure (SMILES),"viability at 72 h, 10 µM"
1,O=C(NCCN1CCNCC1)Nc1ncccc1OCc1ccccc1,102%
2,CC(C)(C)NC(=O)Nc1ncccc1OCc1ccccc1,106%
3,CCNC(=O)Nc1ncccc1OCc1cccc(F)c1,96.6%
4,CC(C)(C)NC(=O)Nc1ncccc1OCc1cccc(F)c1,95.8%
5,CN[C@@H]1C[C@H]2O[C@@](C)([C@@H]1OC)n1c3ccccc3c3c4c(c5c6ccccc6n2c5c31)C(=O)NC4 [STAUROSPORINE],1.3%
6,CC(C)(C)CC(C)(C)NC(=O)Nc1ncccc1OCc1cccc(F)c1,101%
7,O=C(Nc1ncccc1OCc1ccc(F)cc1)NC1CCCCCC1,93.2%
8,CC(C)(C)NC(=O)Nc1ncccc1OCc1ccc(Cl)cc1,93.1%
9,O=C(Nc1ncccc1OCc1ccc(Cl)cc1)NC1CCCCCC1,85.2%

# Test system: N2a
# Assay: Inhibition of reactive oxygen species production in mouse Neuro2a cells assessed as decrease in H2O2 levels after 6 hrs by ROS-Glo luminescence assay
# Assay type: functional, cell-based
# Settings: not given
# Method in brief: as §2
row,Structure (SMILES),IC50
1,O=C(NCCN1CCNCC1)Nc1ncccc1OCc1ccccc1,> 10 µM
2,CC(C)(C)NC(=O)Nc1ncccc1OCc1ccccc1,> 10 µM
3,CCNC(=O)Nc1ncccc1OCc1cccc(F)c1,> 10 µM
4,CC1=CC(=O)c2ccccc2C1=O [MENADIONE],2.69 µM
5,CC(C)(C)NC(=O)Nc1ncccc1OCc1cccc(F)c1,> 10 µM
6,CC(C)(C)CC(C)(C)NC(=O)Nc1ncccc1OCc1cccc(F)c1,> 10 µM
7,O=C(Nc1ncccc1OCc1ccc(F)cc1)NC1CCCCCC1,> 10 µM
8,CC(C)(C)NC(=O)Nc1ncccc1OCc1ccc(Cl)cc1,> 10 µM
9,O=C(Nc1ncccc1OCc1ccc(Cl)cc1)NC1CCCCCC1,> 10 µM

# Target: Peptidyl-prolyl cis-trans isomerase F, mitochondrial (Mus musculus) (UniProt Q99KR7)
# Assay: Inhibition of Cyclophilin D in mouse HT22 cells assessed as neuroprotective activity against amyloid beta (1 to 42) induced impairment of ATP production by measuring cell viability at 5 pretreated for 10 mins followed by amyloid beta (1 to 42) stimulation measured after 7 hrs by luciferase based assay relative to control
# Settings: not given
# Method in brief: as §1
row,Structure (SMILES),Activity
1,O=C(NCCN1CCNCC1)Nc1ncccc1OCc1ccccc1,78%
2,CC(C)(C)NC(=O)Nc1ncccc1OCc1ccccc1,103%
3,CCNC(=O)Nc1ncccc1OCc1cccc(F)c1,102%
4,CC(C)(C)NC(=O)Nc1ncccc1OCc1cccc(F)c1,129%
5,NC(=O)CN1CCCC1=O,88%
6,CC(C)(C)CC(C)(C)NC(=O)Nc1ncccc1OCc1cccc(F)c1,30%
7,O=C(Nc1ncccc1OCc1ccc(F)cc1)NC1CCCCCC1,99%
8,CC(C)(C)NC(=O)Nc1ncccc1OCc1ccc(Cl)cc1,104%
9,O=C(Nc1ncccc1OCc1ccc(Cl)cc1)NC1CCCCCC1,105%

# Test system: not listed separately
# Assay: Cytotoxicity against mouse HT22 cells assessed as cell viability at 5 uM after 24 hrs by MTT assay relative to control
# Assay type: cell-based, HT-22
# Settings: read-out: Activity
# Method in brief: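 HT-22 cells, 5000 per well, seeded one day before the assay. Compound solution added, then cells incubated 24 h at 37 °C. MTT added for 2 h at 37 °C. Formazan dissolved in 10% Triton X-100 in isopropanol with 0.1 M HCl for 1 h at room temperature, then absorbance read. Viability relative to vehicle control, without Aβ.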
row,Structure (SMILES),"viability at 24 h, 5 µM"
1,O=C(NCCN1CCNCC1)Nc1ncccc1OCc1ccccc1,133%
2,CC(C)(C)NC(=O)Nc1ncccc1OCc1ccccc1,92%
3,NC(=O)CN1CCCC1=O,132%

# Test system: not listed separately
# Assay: Effective permeability of the compound at pH 7.4 at 50 uM after 4 hrs by PAMPA
# Assay type: physicochemical
# Settings: read-out: Peff
# Method in brief: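 BBB-PAMPA (double-sink) setup. 10 mM DMSO stocks were diluted to 50 µM in buffer pH 7.4 as the donor, with brain sink buffer as the acceptor. Incubated 4 h at 26 °C. Donor, acceptor and reference concentrations measured by UV (230–498 nm), and Pe calculated on a double-sink basis.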
row,Structure (SMILES),"Papp at 4 h, 50 µM"
1,O=C(NCCN1CCNCC1)Nc1ncccc1OCc1ccccc1,20.6 ×10⁻⁶ cm/s
2,CC(C)(C)NC(=O)Nc1ncccc1OCc1ccccc1,45.1 ×10⁻⁶ cm/s
3,Cn1c(=O)c2[nH]cnc2n(C)c1=O.O [THEOPHYLLINE],0.29 ×10⁻⁶ cm/s
4,CC(=O)[C@H]1CC[C@H]2[C@@H]3CCC4=CC(=O)CC[C@]4(C)[C@H]3CC[C@]12C [PROGESTERONE],48.8 ×10⁻⁶ cm/s
